Experimental data gathered from unrelated publications.
Lines come from different studies, so protocols differ.
Effect on: cell growth or viability

CC(C)C[C@H](NC(=O)[C@H](CCCCN)NC(=O)[C@H](Cc1c[nH]c2ccccc12)NC(=O)[C@H](CCCNC(=N)N)NC(=O)[C@H](CCCCN)NC(=O)[C@H](CC(C)C)NC(=O)[C@H](Cc1ccccc1)NC(=O)[C@H](CCCCN)NC(=O)[C@H](CCCCN)NC(=O)[C@H](CC(C)C)NC(=O)[C@H](CC(C)C)NC(=O)[C@H](CCCCN)NC(=O)[C@@H](N)CO)C(N)=O  IC50 (A549; MTT; 24 h): 26 µM
COc1cc(C(=O)c2nc(-c3cccc4c3ccn4C)c[nH]2)cc(OC)c1OC  IC50 (PC-3; MTS; 72 h): 0.0127 µM
CC[C@H](C)[C@H](NC(=O)[C@H](CCCNC(=N)N)NC(=O)[C@H](CCCNC(=N)N)NC(=O)[C@H](CCCCN)NC(=O)[C@H](CCCNC(=N)N)NC(=O)[C@H](CCCNC(=N)N)NC(=O)[C@H](CCCNC(=N)N)NC(=O)[C@H](CC(C)C)NC(=O)[C@H](CCCNC(=N)N)NC(=O)CNC(=O)[C@H](CCSC)NC(=O)[C@@H](N)CCSC)C(=O)N[C@@H](CCCCN)C(N)=O  IC50 (A549; MTT; 24 h): > 500 µM
COc1cc(C(=O)c2nc(-c3cccc4[nH]ccc34)cn2C)cc(OC)c1OC  IC50 (PC-3; MTS; 72 h): 0.17 µM
N.N.[Cl][Pt][Cl]  IC50 (NIH3T3; 96 h; 3D culture): 33.8 µM
N.N.[Cl][Pt][Cl]  IC50 (A549; MTT; 48 h): 46.4 µM
COc1cc(C(=O)c2nc(-c3cccc4occc34)c[nH]2)cc(OC)c1OC  IC50 (PC-3; MTS; 72 h): 0.0614 µM
CC[C@H](C)[C@H](NC(=O)CN)C(=O)NCC(=O)N[C@@H](C)C(=O)N[C@H](C(=O)N[C@@H](CC(C)C)C(=O)N[C@@H](CCCCN)C(=O)N[C@H](C(=O)N[C@@H](CC(C)C)C(=O)N[C@H](C(=O)N[C@H](C(=O)NCC(=O)N[C@@H](CC(C)C)C(=O)N1CCC[C@H]1C(=O)N[C@@H](C)C(=O)N[C@@H](CC(C)C)C(=O)N[C@H](C(=O)N[C@@H](CO)C(=O)N[C@@H](Cc1c[nH]c2ccccc12)C(=O)N[C@H](C(=O)N[C@@H](CCCCN)C(=O)N[C@@H](CCCNC(=N)N)C(=O)N[C@@H](CCCCN)C(=O)N[C@@H](CCCNC(=N)N)C(=O)N[C@@H](CCC(N)=O)C(=O)N[C@@H](CCC(N)=O)C(N)=O)[C@@H](C)CC)[C@@H](C)CC)[C@@H](C)O)[C@@H](C)O)C(C)C)C(C)C  IC50 (IPEC-J2; MTT; 24 h): 8.58 µM
CC(C)[C@H](NC(=O)[C@H](CCCCN)NC(=O)[C@H](Cc1c[nH]c2ccccc12)NC(=O)[C@H](Cc1c[nH]c2ccccc12)NC(=O)[C@H](CCCNC(=N)N)NC(=O)[C@H](Cc1c[nH]c2ccccc12)NC(=O)[C@H](CCCNC(=N)N)NC(=O)[C@@H](N)CCCNC(=N)N)C(=O)N[C@@H](Cc1c[nH]cn1)C(=O)N[C@@H](Cc1c[nH]c2ccccc12)C(=O)N[C@@H](Cc1c[nH]cn1)C(=O)N[C@@H](CCC(=O)O)C(=O)N[C@@H](Cc1c[nH]c2ccccc12)C(N)=O  IC50 (A549; MTT; 24 h): > 500 µM
COc1cc(C(=O)c2nc(-c3cccc4ncccc34)c[nH]2)cc(OC)c1OC  IC50 (PC-3; MTS; 72 h): > 1 µM
CC[C@H](C)[C@H](NC(=O)[C@H](CCCCN)NC(=O)[C@H](CCCNC(=N)N)NC(=O)[C@H](Cc1ccccc1)NC(=O)[C@H](CCCNC(=N)N)NC(=O)[C@H](CCCNC(=N)N)NC(=O)[C@H](CCCNC(=N)N)NC(=O)[C@H](Cc1ccccc1)NC(=O)[C@H](CCCCN)NC(=O)[C@H](CCCNC(=N)N)NC(=O)[C@H](CC(C)C)NC(=O)[C@@H](N)CCCNC(=N)N)C(=O)NCC(N)=O  IC50 (A549; MTT; 24 h): > 500 µM
N.N.[Cl][Pt][Cl]  IC50 (MEG-01; ATP luminescence; 72 h): 5.17 µM
CC(=N)S  IC50 (NIH3T3; 96 h): 109 µM
CC(C)C[C@H](NC(=O)[C@@H](N)CCCNC(=N)N)C(=O)N[C@@H](CCCNC(=N)N)C(=O)N[C@@H](CCCCN)C(=O)N[C@@H](Cc1ccccc1)C(=O)N[C@@H](CCCNC(=N)N)C(=O)N[C@@H](CCCNC(=N)N)C(=O)N[C@@H](CCCNC(=N)N)C(=O)N[C@@H](Cc1ccccc1)C(=O)N[C@@H](CCCNC(=N)N)C(=O)N[C@@H](CCCCN)C(=O)N[C@@H](CCC(=O)O)C(=O)NCC(N)=O  IC50 (A549; MTT; 24 h): > 500 µM
O=C1CCP(c2ccccc2)CC1  IC50 (PC-3; MTT; 72 h): 84.2 µM
